One molecule from ChEMBL document CHEMBL4732155 (Eur J Med Chem, 2021) can be followed below.

Calls of active or inactive are those of the source. No cut-off for these calls is given here.

For orientation: IC50 means the concentration needed to halve the response being measured.

Assay [1] can be described thus: Inhibition of yeast Cdc48 T532C mutant assessed as reduction in ATPase activity measured after 60 mins by biomol green reagent based assay. Further details: species or system Saccharomyces cerevisiae. In outline: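 Yeast Cdc48 ATPase activity with 200 μM ATP in Tris pH 7.4 buffer containing MgCl2, EDTA, TCEP and Triton X-100, 60 min at room temperature. Biomol Green read at 635 nm. Eight-dose titration; IC50 from six replicates.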

Assay [2] in a line: Effect on CDK2AP1 expression in human HCT-116 cells at 15 uM measured after 6 hrs by LC-MS/MS analysis relative to control. It counts as functional. In outline:
(§1)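 HCT116 cells treated 6 h with DMSO, 15 μM or 30 μM compound, then pelleted. Peptides (1 μg) separated on a 25 cm C18 nano-column with a 136 min gradient and analysed by label-free LC-MS/MS on an Orbitrap Eclipse. Searched against the UniProt human database and quantified from normalized abundance. Two independent biological replicates per group; log2 fold change versus DMSO, p < 0.05.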

Assay [3] can be described thus: Effect on PLEC expression in human HCT-116 cells at 30 uM measured after 6 hrs by LC-MS/MS analysis relative to control. It counts as functional. In outline:
as §1

Assay [4] is described as follows: Effect on AP2M1 expression in human HCT-116 cells at 30 uM measured after 6 hrs by LC-MS/MS analysis relative to control. The class given is functional. Summed up:
as §1

Assay [5] can be described thus: Effect on STIM1 expression in human HCT-116 cells at 15 uM measured after 6 hrs by LC-MS/MS analysis relative to control. It counts as functional. Summed up:
as §1

Assay [6] can be described thus: Effect on GOLGA3 expression in human HCT-116 cells at 30 uM measured after 6 hrs by LC-MS/MS analysis relative to control. It counts as functional. Summed up: as §1
A short description of assay [7]: Effect on KEAP1 expression in human HCT-116 cells at 30 uM measured after 6 hrs by LC-MS/MS analysis relative to control. It counts as functional. In outline:
as §1

In a further assay the test system is RPMI-8226. The experiment in a line: Antiproliferative activity against human RPMI-8226 cells after 48 hrs by celltiter-glo luminescence assay. It counts as functional, cell-based. Conditions: RPMI-8226, 48 h. (ATP-based viability assays read luminescence as a measure of living cells.)
Assay [8] can be described thus: Effect on AUP1 expression in human HCT-116 cells at 15 uM measured after 6 hrs by LC-MS/MS analysis relative to control. It counts as functional. Summed up: as §1
Assay [9] is described as follows: Effect on ZFAND1 expression in human HCT-116 cells at 15 uM measured after 6 hrs by LC-MS/MS analysis relative to control. It counts as functional. In outline:
as §1

The nature of assay [10]: Inhibition of yeast Cdc48 assessed as reduction in ATPase activity measured after 60 mins by biomol green reagent based assay. Further details: species or system Saccharomyces cerevisiae. In outline:
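Incubation ran 60 min at room temperature and was stopped with Biomol Green. Phosphate was read as absorbance at 635 nm. IC50 came from an eight-dose titration, six replicates.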

Assay [11] in a line: Effect on BRCC3 expression in human HCT-116 cells at 15 uM measured after 6 hrs by LC-MS/MS analysis relative to control. It counts as functional. In outline:
as §1

Assay [12] is described as follows: Effect on ZFAND1 expression in human HCT-116 cells at 30 uM measured after 6 hrs by LC-MS/MS analysis relative to control. It counts as functional. Summed up:
as §1

A short description of assay [13]: Effect on LAMP1 expression in human HCT-116 cells at 30 uM measured after 6 hrs by LC-MS/MS analysis relative to control. It counts as functional. Summed up: as §1
In another assay the test system is HCT-116. The experiment in a line: Antiproliferative activity against NMS-873-resistant human HCT-116 cells after 48 hrs by celltiter-glo luminescence assay. The class given is functional, cell-based. Summed up:
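CellTiter-Glo viability in HCT116 lines carrying resistance mutations in p97 (CB-5083-resistant: D649A/T688A; NMS-873-resistant: A530T). Cells seeded at 750 or 3000/well within the linear range of a per-line standard curve, in DMEM with 5% FBS. Treated 24 h after seeding with eight three-fold dilutions for 48 h. IC50 from percent growth versus DMSO control; mean ± SEM of four replicate experiments.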

The target in assay [14] is T1, Transitional endoplasmic reticulum ATPase (Homo sapiens, UniProt P55072). The experiment in a line: Irreversible inhibition of p97 in human HeLa cells assessed as reduction in p97-dependent reporter substrate UbG76V-GFP degradation preincubated followed by washout and measured after 17 hrs by luciferase reporter gene assay. It counts as cell-based. The following applies: in the assay text read “GFP fluorescence assay” for “luciferase reporter gene assay”. In outline: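 HeLa cells expressing UbG76V-GFP/ODD-Luc, 5000 cells/well in DMEM with 2.5% FBS. Pretreated with 4 μM MG132 for 60 min at 37 °C, PBS-washed, then given cycloheximide plus compound for 120 min. After washout, GFP decay followed in cycloheximide for an additional 17 h. GFP read by high-content imaging; luciferase read with D-luciferin; quadruplicates.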

Assay [15] in a line: Effect on LAMP1 expression in human HCT-116 cells at 15 uM measured after 6 hrs by LC-MS/MS analysis relative to control. It counts as functional. In outline:
as §1

Assay [16] concerns the target T1, Transitional endoplasmic reticulum ATPase. Kind of assay: Inhibition of His6-tagged p97 (unknown origin) expressed in Escherichia coli BL21 (DE3) assessed as reduction in ATPase activity measured after 60 mins in presence of DTT by biomol green reagent based assay. In outline:
(§2)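 His6-p97 expressed in E. coli BL21(DE3), purified by Ni-NTA and gel filtration (500–600 kDa fractions, ≥95% pure). Phosphate read by Biomol Green at 635 nm. Eight-dose titrations; IC50 from six replicates. Thiol tests added DTT or cysteine during preincubation.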

Assay [17] has the same target. Kind of assay: Binding affinity to His6-tagged p97 (unknown origin) expressed in Escherichia coli BL21 (DE3) assessed as Cys522-adduct formation by tandem mass spectrometry.
Assay [18] has the same target. The experiment in a line: Inhibition of His6-tagged p97 (unknown origin) expressed in Escherichia coli BL21 (DE3) assessed as reduction in ATPase activity measured after 60 mins in presence of cysteine by biomol green reagent based assay. Summed up:
as §2

Assay [19] is described as follows: Effect on PLEC expression in human HCT-116 cells at 15 uM measured after 6 hrs by LC-MS/MS analysis relative to control. The class given is functional. Summed up: as §1
A short description of assay [20]: Effect on GOLGA3 expression in human HCT-116 cells at 15 uM measured after 6 hrs by LC-MS/MS analysis relative to control. The class given is functional. Summed up:
as §1

Assay [21] is described as follows: Effect on EPPK1 expression in human HCT-116 cells at 15 uM measured after 6 hrs by LC-MS/MS analysis relative to control. The class given is functional. In outline: as §1
The nature of assay [22]: Effect on BRIX1 expression in human HCT-116 cells at 30 uM measured after 6 hrs by LC-MS/MS analysis relative to control. It counts as functional. In outline:
as §1

T1 sequence (P55072 2-806 limits assumed): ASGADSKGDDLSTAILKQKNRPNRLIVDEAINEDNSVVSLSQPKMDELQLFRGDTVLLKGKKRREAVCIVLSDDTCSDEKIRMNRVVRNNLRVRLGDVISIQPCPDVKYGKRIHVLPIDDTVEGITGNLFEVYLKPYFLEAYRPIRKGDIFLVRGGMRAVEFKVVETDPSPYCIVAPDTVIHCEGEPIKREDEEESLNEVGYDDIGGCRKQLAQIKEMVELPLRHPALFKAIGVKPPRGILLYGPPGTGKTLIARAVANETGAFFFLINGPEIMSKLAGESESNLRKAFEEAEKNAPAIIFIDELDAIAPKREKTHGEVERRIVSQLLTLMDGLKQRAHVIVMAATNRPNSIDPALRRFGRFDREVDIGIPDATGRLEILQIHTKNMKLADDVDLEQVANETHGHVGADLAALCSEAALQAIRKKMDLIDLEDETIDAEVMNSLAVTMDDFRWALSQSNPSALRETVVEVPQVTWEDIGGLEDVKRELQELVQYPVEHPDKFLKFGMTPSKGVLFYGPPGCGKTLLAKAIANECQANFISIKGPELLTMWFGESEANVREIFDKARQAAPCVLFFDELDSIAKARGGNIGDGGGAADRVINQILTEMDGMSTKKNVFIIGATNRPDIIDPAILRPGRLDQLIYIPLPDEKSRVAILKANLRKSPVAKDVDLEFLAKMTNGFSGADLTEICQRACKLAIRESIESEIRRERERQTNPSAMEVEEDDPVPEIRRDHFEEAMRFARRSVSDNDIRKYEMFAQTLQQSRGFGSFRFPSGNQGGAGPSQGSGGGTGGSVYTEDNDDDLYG

Consider `C=CC(=O)Nc1ncnc2c1c(-c1ccccc1)nn2C(C)(C)C`, for which the IC50 in assay [1] worked out at 14 µM; in the assay on RPMI-8226, 3.4 µM; in [10], 376 µM. The log2FC in assay [2] is recorded as -0.48; in assay [3], 0.58; in assay [4], -0.38; in [5] it was 1.49; in [6], -0.7; in assay [7], -1.03. In addition, the log2FC in [8] is listed as -0.39; in assay [9], 0.49; in [11], 0.94; in [12], 0.42; in assay [13] it was -0.66; in assay [15], -0.59. Further, the log2FC is given as 0.33 in [19], -0.36 in assay [20], 0.38 in assay [21] and 0.7 in assay [22]. The result (in the assay with HCT-116; in assay [17]) was Active. Further, the inhibition result in [14], in assay [16] and in [18] was “Active” throughout.
